Assay results as given in ChEMBL document CHEMBL5303300, “EUbOPEN Chemogenomics Library - Multiplex” (2023).
“And” between values parts separate entries of the source, which are not always exact repeats. Identical values can stand only once.

Tested on: Fibroblast
Assay: Multiplex assay against human fibroblast
Format: toxicity, cell-based
Details: number of replicates 2
Summary of the method: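 On a CQ1 microscope at 37°C and 5% CO2, live cells were imaged after compound addition. They had been stained at seeding with Hoechst33342, BioTracker Green Microtubule Cytoskeleton Dye, MitoTracker Red and Annexin V Alexa Fluor 680. CellPathfinder machine-learning gating assigned cells to Hoechst high-intensity objects or normal cells, normal cells to healthy, pyknosed or fragmented nuclei, and pyknosed cells to mitotic or apoptotic. Tubulin, mitochondrial-mass and membrane-permeability phenotypes are per cents of healthy-nucleus cells.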

[1] = 12 h, 1 µM, compound concentration 1 uM
[2] = 12 h, 10 µM, compound concentration 10 uM
[3] = 24 h, 1 µM, compound concentration 1 uM
[4] = 24 h, 10 µM, compound concentration 10 uM
[5] = 48 h, 1 µM, compound concentration 1 uM
[6] = 48 h, 10 µM, compound concentration 10 uM

## C[C@@H](Oc1cc(-n2cnc3ccc(OC4CCN(C)CC4)cc32)sc1C(N)=O)c1ccccc1Cl [GSK-579289A]
[1]
  Population Apoptotic (%): 45% and 36%
  Population Fragmented Nuclei (%): 21% and 15%
  Population Healthy Nuclei (%): 62% and 60%
  Population Hoechst High Intensity Objects (%): 0%
  Population Membrane Permeable-Phenotype (%): 7% and 10%
  Population Mitochondria Different-Phenotype (%): 1% and 3%
  Population Mitotic Cells (%): 54% and 63%
  Population Normal (%): 99% and 100%
  Population Pyknosed Nuclei (%): 15% and 24%
  Population Tubulin-Different-Phenotype (%): 40% and 48%
  Total Cell Count: 296 and 182
[2]
  Population Apoptotic (%): 40% and 46%
  Population Fragmented Nuclei (%): 13% and 23%
  Population Healthy Nuclei (%): 60% and 59%
  Population Hoechst High Intensity Objects (%): 0%
  Population Membrane Permeable-Phenotype (%): 5% and 13%
  Population Mitochondria Different-Phenotype (%): 12% and 13%
  Population Mitotic Cells (%): 59% and 53%
  Population Normal (%): 100%
  Population Pyknosed Nuclei (%): 26% and 17%
  Population Tubulin-Different-Phenotype (%): 84% and 85%
  Total Cell Count: 323 and 282
[3]
  Population Apoptotic (%): 54% and 58%
  Population Fragmented Nuclei (%): 18% and 23%
  Population Healthy Nuclei (%): 63% and 57%
  Population Hoechst High Intensity Objects (%): 1% and 0%
  Population Membrane Permeable-Phenotype (%): 3% and 2%
  Population Mitochondria Different-Phenotype (%): 3% and 5%
  Population Mitotic Cells (%): 45% and 41%
  Population Normal (%): 98% and 99%
  Population Pyknosed Nuclei (%): 18% and 19%
  Population Tubulin-Different-Phenotype (%): 43% and 40%
  Total Cell Count: 282 and 205
[4]
  Population Apoptotic (%): 79% and 73%
  Population Fragmented Nuclei (%): 16% and 25%
  Population Healthy Nuclei (%): 46% and 50%
  Population Hoechst High Intensity Objects (%): 0%
  Population Membrane Permeable-Phenotype (%): 2% and 6%
  Population Mitochondria Different-Phenotype (%): 38% and 39%
  Population Mitotic Cells (%): 20% and 26%
  Population Normal (%): 100% and 99%
  Population Pyknosed Nuclei (%): 37% and 23%
  Population Tubulin-Different-Phenotype (%): 88% and 92%
  Total Cell Count: 281 and 274
[5]
  Population Apoptotic (%): 65% and 85%
  Population Fragmented Nuclei (%): 21% and 25%
  Population Healthy Nuclei (%): 64% and 61%
  Population Hoechst High Intensity Objects (%): 1% and 0%
  Population Membrane Permeable-Phenotype (%): 4%
  Population Mitochondria Different-Phenotype (%): 2% and 5%
  Population Mitotic Cells (%): 34% and 14%
  Population Normal (%): 98% and 99%
  Population Pyknosed Nuclei (%): 14% and 12%
  Population Tubulin-Different-Phenotype (%): 44% and 38%
  Total Cell Count: 307 and 222
[6]
  Population Apoptotic (%): 97% and 94%
  Population Fragmented Nuclei (%): 18% and 24%
  Population Healthy Nuclei (%): 22% and 18%
  Population Hoechst High Intensity Objects (%): 1% and 0%
  Population Mitochondria Different-Phenotype (%): 46% and 48%
  Population Mitotic Cells (%): 2% and 5%
  Population Normal (%): 98% and 99%
  Population Pyknosed Nuclei (%): 58% and 57%
  Population Tubulin-Different-Phenotype (%): 77% and 93%
  Total Cell Count: 199 and 171

## CCN1CCN(Cc2ccc(C(=O)Nc3ccc(C)c(Oc4ccc5c(c4)CC(=O)N5)c3)cc2C(F)(F)F)CC1.Cl.Cl
[1]
  Population Apoptotic (%): 32% and 37%
  Population Fragmented Nuclei (%): 14% and 13%
  Population Healthy Nuclei (%): 59% and 62%
  Population Hoechst High Intensity Objects (%): 0%
  Population Membrane Permeable-Phenotype (%): 2% and 6%
  Population Mitochondria Different-Phenotype (%): 2% and 1%
  Population Mitotic Cells (%): 67% and 62%
  Population Normal (%): 100% and 99%
  Population Pyknosed Nuclei (%): 25% and 23%
  Population Tubulin-Different-Phenotype (%): 27%
  Total Cell Count: 230 and 264
[2]
  Population Apoptotic (%): 47% and 35%
  Population Fragmented Nuclei (%): 22% and 13%
  Population Healthy Nuclei (%): 58% and 61%
  Population Hoechst High Intensity Objects (%): 0%
  Population Membrane Permeable-Phenotype (%): 8%
  Population Mitochondria Different-Phenotype (%): 11% and 14%
  Population Mitotic Cells (%): 52% and 64%
  Population Normal (%): 99% and 100%
  Population Pyknosed Nuclei (%): 18% and 25%
  Population Tubulin-Different-Phenotype (%): 78% and 73%
  Total Cell Count: 298 and 282
[3]
  Population Apoptotic (%): 47% and 46%
  Population Fragmented Nuclei (%): 21% and 16%
  Population Healthy Nuclei (%): 61% and 59%
  Population Hoechst High Intensity Objects (%): 0%
  Population Membrane Permeable-Phenotype (%): 3% and 1%
  Population Mitochondria Different-Phenotype (%): 2% and 4%
  Population Mitotic Cells (%): 52% and 53%
  Population Normal (%): 99% and 100%
  Population Pyknosed Nuclei (%): 17% and 23%
  Population Tubulin-Different-Phenotype (%): 28% and 20%
  Total Cell Count: 278 and 269
[4]
  Population Apoptotic (%): 59% and 68%
  Population Fragmented Nuclei (%): 15% and 7%
  Population Healthy Nuclei (%): 57% and 51%
  Population Hoechst High Intensity Objects (%): 0% and 1%
  Population Membrane Permeable-Phenotype (%): 8% and 5%
  Population Mitochondria Different-Phenotype (%): 27% and 45%
  Population Mitotic Cells (%): 40% and 31%
  Population Normal (%): 99% and 98%
  Population Pyknosed Nuclei (%): 26% and 40%
  Population Tubulin-Different-Phenotype (%): 89% and 78%
  Total Cell Count: 258 and 216
[5]
  Population Apoptotic (%): 88% and 73%
  Population Fragmented Nuclei (%): 23% and 20%
  Population Healthy Nuclei (%): 67% and 61%
  Population Hoechst High Intensity Objects (%): 0%
  Population Membrane Permeable-Phenotype (%): 4% and 6%
  Population Mitochondria Different-Phenotype (%): 4% and 5%
  Population Mitotic Cells (%): 12% and 26%
  Population Normal (%): 100% and 99%
  Population Pyknosed Nuclei (%): 8% and 18%
  Population Tubulin-Different-Phenotype (%): 28% and 27%
  Total Cell Count: 282 and 246
[6]
  Population Apoptotic (%): 89% and 92%
  Population Fragmented Nuclei (%): 9% and 18%
  Population Healthy Nuclei (%): 44% and 41%
  Population Hoechst High Intensity Objects (%): 1% and 2%
  Population Membrane Permeable-Phenotype (%): 13% and 12%
  Population Mitochondria Different-Phenotype (%): 48% and 61%
  Population Mitotic Cells (%): 10% and 7%
  Population Normal (%): 98% and 97%
  Population Pyknosed Nuclei (%): 46% and 39%
  Population Tubulin-Different-Phenotype (%): 78% and 93%
  Total Cell Count: 190 and 197
